Measurements pooled from the literature.
Each line is one published result; the experiments were not run side by side.
PKN1: Serine/threonine-protein kinase N1 (PKN1, Homo sapiens, UniProt Q16512)
HRH1: Histamine H1 receptor (HRH1, Homo sapiens, UniProt P35367)
CA9: Carbonic anhydrase 9 (CA9, Homo sapiens, UniProt Q16790)
MAOB: Amine oxidase [flavin-containing] B (MAOB, Homo sapiens, UniProt P27338)
PADI4: Protein-arginine deiminase type-4 (PADI4, Homo sapiens, UniProt Q9UM07)

| Structure (SMILES) | target | assay | test system | setting | endpoint | result |
| --- | --- | --- | --- | --- | --- | --- |
| CCN(CCCOc1ccc2c(Nc3cc(CC(=O)Nc4cccc(F)c4)n[nH]3)ncnc2c1)CCOP(=O)(O)O | PKN1 | enzyme activity, inhibitor |  | 1 µM | activity vs control | 81% |
| CN1CCN(C2c3ccccc3C=Cc3ccccc32)CC1 | HRH1 | binding |  |  | koff | 0.000583 s⁻¹ |
| CCOC(=O)C1CSc2[nH]c(=O)sc2C1c1cn(-c2ccccc2)nc1-c1ccc(OC)cc1 (stereo not drawn) | CA9 | enzyme activity, inhibitor |  | 10 µM | inhibition | 84.9% |
| O=C(Nc1ccccc1Cl)c1cc(Cl)ccc1O | MAOB | enzyme activity, inhibitor |  | 1 µM, 20 min | inhibition | 5% |
| N=C(CCl)NCCC[C@H](NC(=O)c1ccccc1C(=O)O)c1nn[nH]n1 | PADI4 | enzyme activity, inhibitor |  |  | kinact/KI | 2660 M⁻¹ s⁻¹ |
| COc1ccc(NC(=O)c2cc(Cl)ccc2O)cc1OC | MAOB | enzyme activity, inhibitor |  | 1 µM, 20 min | inhibition | 30% |
| CCOC(=O)C1CSc2[nH]c(=O)sc2C1c1cn(-c2ccccc2)nc1-c1ccc(Br)cc1 (stereo not drawn) | CA9 | enzyme activity, inhibitor |  | 1 µM | inhibition | 61% |
| CN1CCC(=C2c3ccccc3CCc3cccnc32)CC1 | HRH1 | binding |  |  | kon | 533000 M⁻¹ s⁻¹ |
| Cc1ccc(C(=O)Nc2ccc([N+](=O)[O-])cc2C(F)(F)F)cc1 | MAOB | enzyme activity, inhibitor |  | 1 µM, 20 min | inhibition | 69% |
| CN1CCC(C2c3ccccc3CCc3ccccc32)CC1 | HRH1 | binding |  |  | kon | 717000 M⁻¹ s⁻¹ |
| N=C(CF)NCCC[C@H](NC(=O)c1ccccc1)c1nn[nH]n1 | PADI4 | enzyme activity, inhibitor |  |  | kinact/KI | 67.5 M⁻¹ s⁻¹ |
| Oc1ccc2ccccc2c1SSc1c(O)ccc2ccccc12 | PKN1 | enzyme activity, inhibitor |  | 1 µM | activity vs control | 63% |
| N#CC1CSc2[nH]c(=O)sc2C1c1cn(-c2ccccc2)nc1-c1ccc(Br)cc1 (stereo not drawn) | CA9 | enzyme activity, inhibitor |  | 10 µM | inhibition | 88.5% |
| O=C(Nc1ccc([N+](=O)[O-])cc1[N+](=O)[O-])c1cc2ccccc2o1 | MAOB | enzyme activity, inhibitor |  | 1 µM, 20 min | inhibition | 80% |
| N#C/C(=C\c1ccc(O)c(O)c1)C(=O)Nc1ccccc1 | PKN1 | enzyme activity, inhibitor |  | 1 µM | activity vs control | 78% |
| Nc1ncnc2c1ncn2[C@@H]1O[C@H](COP(=O)(O)OP(=O)(O)O)[C@@H](O)[C@H]1O | Katanin p60 ATPase-containing subunit A1 (Homo sapiens, UniProt O75449, D210C) | thermal stability, DSF |  | 1 mM | ΔTm | 4.5 to 4.8 °C |
| O=C(O)c1ccc(-c2c[nH]c3ncc(-c4ccccc4)cc23)cc1C1CCCC1 | PKN1 | enzyme activity, inhibitor |  | 1 µM | activity vs control | 24% |
| O=C(Nc1ccc(C(F)(F)F)cc1)c1cc2ccccc2cc1O | MAOB | enzyme activity, inhibitor |  | 1 µM, 20 min | inhibition | 67% |
| O=C(Nc1ccc(N2C(=O)c3ccccc3C2=O)c(Cl)c1)c1ncccc1O | Metabotropic glutamate receptor 1 (GRM1, Homo sapiens, UniProt Q13255) | calcium signal, positive allosteric modulator | T-REx-293 |  | Emax | 106% |
| O=C(c1ccc(Cl)cc1)N(Cc1ccccc1)C1CCCCC1 | Endothelin receptor type B (EDNRB, Homo sapiens, UniProt P24530) | cell-free assay |  | 10 µM | inhibition | 3.4% |
| O=C(Nc1cc(Cl)ccc1O)c1ccc([N+](=O)[O-])cc1Cl | MAOB | enzyme activity, inhibitor |  | 1 µM, 20 min | inhibition | 36% |
| CCOC(=O)C1CSc2[nH]c(=O)sc2C1c1cn(-c2ccccc2)nc1-c1ccc(Cl)cc1 (stereo not drawn) | CA9 | enzyme activity, inhibitor |  | 1 µM | inhibition | 70.1% |
| C[C@@H](Oc1cc(-n2cnc3ccc(CN4CCN(C)CC4)cc32)sc1C(N)=O)c1ccccc1C(F)(F)F | PKN1 | enzyme activity, inhibitor |  | 1 µM | activity vs control | 81% |
| O=C(Nc1ccc([N+](=O)[O-])cc1Cl)c1ccc(Cl)cc1 | MAOB | enzyme activity, inhibitor |  | 1 µM, 20 min | inhibition | 25% |
